From ChEMBL document CHEMBL1135477, “Antifungal agents. 10. New derivatives of 1-[(aryl)[4-aryl-1H-pyrrol-3-yl]methyl]-1H-imidazole, synthesis, anti-candida activity, and quantitative structure-analysis relationship studies” (J Med Chem, 2002)
≈ marks a conversion by molar mass, not a printed value.

What was measured:
Format in all cases: functional
[1] = tested on: Candida; assay: Tested in vitro for antifungal activity against Candida species. at pH 5.8 (percent of resistant species at 256 ug/mL)
How it was run: (§1)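 Broth serial-dilution test in Sabouraud broth at pH 7.2 or 5.8, against 3 fresh clinical non-albicans isolates (two C. glabrata, one C. krusei). Inocula were 10³/mL, pre-grown 18 h at 37 °C. Compound was twofold-diluted over 0.25–256 µg/mL and read at 24 h, 37 °C for visible growth.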

[2] = tested on: Candida albicans; assay: In vitro antifungal activity against 40 strains of Candida albicans at pH 5.8
How it was run: (§2)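 Broth serial-dilution MIC against 40 clinical C. albicans isolates from hospitalized patients, grown in Sabouraud broth at pH 7.2 or 5.8. Cells were pre-grown 18 h at 37 °C, inoculated at 10³/mL, and read at 24 h, 37 °C. Doubling dilutions ran 0.25–256 μg/mL from a DMSO/water solution. MIC was the lowest concentration with no visible growth against a DMSO/water blank.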

[3] = molecular target: Lanosterol 14-alpha demethylase (Candida albicans (strain SC5314 / ATCC MYA-2876) (Yeast), UniProt P10613); assay: Anticandida activity- (MIC90 compound) / (MIC90 bifonazole)
Lanosterol 14-alpha demethylase, sequence (P10613 whole entry): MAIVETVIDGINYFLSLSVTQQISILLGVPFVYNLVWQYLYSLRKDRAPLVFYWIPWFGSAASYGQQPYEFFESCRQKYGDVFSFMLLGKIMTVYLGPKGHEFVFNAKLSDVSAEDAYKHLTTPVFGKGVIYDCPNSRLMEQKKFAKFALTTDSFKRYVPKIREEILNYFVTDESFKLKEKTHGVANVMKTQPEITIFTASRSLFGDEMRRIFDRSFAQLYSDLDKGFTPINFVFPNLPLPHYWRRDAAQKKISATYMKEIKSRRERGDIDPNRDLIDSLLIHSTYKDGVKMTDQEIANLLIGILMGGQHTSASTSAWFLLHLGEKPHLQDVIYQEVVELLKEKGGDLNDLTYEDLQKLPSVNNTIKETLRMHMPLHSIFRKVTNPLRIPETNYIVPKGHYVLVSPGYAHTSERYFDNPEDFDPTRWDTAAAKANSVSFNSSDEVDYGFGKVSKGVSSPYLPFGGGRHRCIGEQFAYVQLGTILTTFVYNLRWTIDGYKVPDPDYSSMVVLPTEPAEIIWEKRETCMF

[4] = tested on: Candida albicans; assay: In vitro antifungal activity against 40 strains of Candida albicans at pH 5.8; (range is from 0.25 to 64); how it was run: as §2
[5] = tested on: Candida; assay: Tested in vitro for antifungal activity against Candida species. at pH 5.8 (range is from 4 to 16)
How it was run: (§3)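 Liquid serial-dilution MIC against 3 freshly isolated clinical Candida strains (two C. glabrata, one C. krusei) in Sabouraud broth at pH 7.2 or 5.8. Inoculum was 10³/mL after 18 h pre-culture at 37 °C, read at 24 h, 37 °C. Range was 0.25–256 μg/mL. Endpoint was no visible growth versus a DMSO/water blank.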

[6] = tested on: Candida; assay: Tested In vitro for antifungal activity against Candida species. at pH 7.2; (percent of resistant species at 256 ug/mL); how it was run: as §1
[7] = tested on: Candida albicans; assay: In vitro antifungal activity against 40 strains of Candida albicans at pH 5.8; (percent of resistant species at 256 ug/mL)
How it was run: (§4)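 Broth serial-dilution test in Sabouraud broth at pH 7.2 or 5.8, against 40 fresh clinical C. albicans isolates from hospitalized patients. Inocula were 10³/mL, pre-grown 18 h at 37 °C in Sabouraud dextrose broth. Compound from a DMSO/water stock was twofold-diluted over 0.25–256 µg/mL. Visible growth was read at 24 h, 37 °C.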

[8] = tested on: Candida; assay: Tested in vitro for antifungal activity against Candida species. at pH 5.8; how it was run: as §3
[9] = tested on: Candida; assay: Tested In vitro for antifungal activity against Candida species. at pH 7.2; (range is from 2 to 32); how it was run: as §3
[10] = tested on: Candida; assay: Tested In vitro for antifungal activity against Candida species. at pH 7.2; how it was run: as §3
[11] = tested on: Candida albicans; assay: In vitro antifungal activity against 40 strains of Candida albicans at pH 7.2; how it was run: as §2
[12] = tested on: Candida albicans; assay: In vitro antifungal activity against 40 strains of Candida albicans at pH 7.2; (percent of resistant species at 256 ug/mL); how it was run: as §4
[13] = tested on: Candida albicans; assay: In vitro antifungal activity against 40 strains of Candida albicans at pH 7.2; minimum inhibitory concentration (range is from 1 to 32); how it was run: as §2
[14] = tested on: Candida albicans; assay: In vitro antifungal activity against 40 strains of Candida albicans at pH 7.2; minimum inhibitory concentration (range is from 4 to 64); how it was run: as §2
[15] = tested on: Candida; assay: Tested in vitro for antifungal activity against Candida species. at pH 5.8 ( range is from 8 to 16); how it was run: as §3
[16] = tested on: Candida; assay: In vitro antifungal activity against 40 strains at pH 5.8,(percent of resistant species at 256 ug/mL); how it was run: as §4
[17] = tested on: Candida albicans; assay: In vitro antifungal activity against 40 strains of Candida albicans at pH 5.8; (range is from 1 to 16); how it was run: as §2
[18] = tested on: Candida; assay: Tested In vitro for antifungal activity against Candida species. at pH 7.2; (range is from 4 to 32); how it was run: as §3
[19] = tested on: Candida albicans; assay: IIn vitro antifungal activity against 40 strains of Candida albicans at pH 5.8; (percent of resistant species at 256 ug/mL); how it was run: as §4
[20] = tested on: Candida; assay: Tested in vitro for antifungal activity against Candida species. at pH 5.8; range is from 1 to 64; how it was run: as §3
[21] = tested on: Candida; assay: Tested In vitro for antifungal activity against Candida species. at pH 7.2; (range is from 4 to 16); how it was run: as §3
[22] = tested on: Candida albicans; assay: In vitro antifungal activity against 40 strains of Candida albicans at pH 5.8; value ranges from 0.5 to 4); how it was run: as §2
[23] = tested on: Candida albicans; assay: In vitro antifungal activity against 40 strains of Candida albicans at pH 5.8; (range is from 0.25 to 32); how it was run: as §2
[24] = tested on: Candida; assay: Tested in vitro for antifungal activity against Candida species. at pH 5.8; (range is from 4 to 8); how it was run: as §3
[25] = tested on: Candida; assay: Tested In vitro for antifungal activity against Candida species. at pH 7.2; (range is from 8 to 16); how it was run: as §3
[26] = tested on: Candida albicans; assay: IIn vitro antifungal activity against 40 strains of Candida albicans at pH 7.2; minimum inhibitory concentration (range is from 0.5 to 16); how it was run: as §2
[27] = tested on: Candida albicans; assay: Compound was tested for its anti-candida activity, expressed as ratio of minimum inhibitory concentration

| SMILES | Resistance [1] | MIC [2] | MIC50 [2] | MIC90 [2] | Ratio [3] | Resistance [6] | Resistance [7] | MIC [8] | MIC50 [8] | MIC90 [8] | MIC [10] | MIC50 [10] | MIC90 [10] | MIC [11] | MIC50 [11] | MIC90 [11] | Resistance [12] | Range [13] | Resistance [19] | other results |
| --- | --- | --- | --- | --- | --- | --- | --- | --- | --- | --- | --- | --- | --- | --- | --- | --- | --- | --- | --- | --- |
| Clc1ccc([C@H](c2c[nH]cc2-c2ccc(-n3cccc3)cc2)n2ccnc2)c(Cl)c1 | 0% | 3.95 µg/mL (≈ 9.12 µM) | 2 µg/mL (≈ 4.62 µM) | 4 µg/mL (≈ 9.23 µM) | 0.72 | 0% | 0% | 9.3 µg/mL (≈ 21.5 µM) | 8 µg/mL (≈ 18.5 µM) | 16 µg/mL (≈ 36.9 µM) | 14.1 µg/mL (≈ 32.6 µM) | 4 µg/mL (≈ 9.23 µM) | 32 µg/mL (≈ 73.8 µM) | 4.4 µg/mL (≈ 10.2 µM) | 2 µg/mL (≈ 4.62 µM) | 4 µg/mL (≈ 9.23 µM) | 0% | 32 µg/mL |  | Range [4]: 64 µg/mL; Range [5]: 16 µg/mL; Range [9]: 32 µg/mL |
| FC(F)(F)c1ccc(-c2c[nH]cc2[C@@H](c2ccc(Cl)cc2Cl)n2ccnc2)cc1 |  | 4.8 µg/mL (≈ 11 µM) | 4 µg/mL (≈ 9.17 µM) | 8 µg/mL (≈ 18.3 µM) |  | 0% |  | 16 µg/mL (≈ 36.7 µM) | 16 µg/mL (≈ 36.7 µM) | 16 µg/mL (≈ 36.7 µM) | 17.3 µg/mL (≈ 39.7 µM) | 16 µg/mL (≈ 36.7 µM) | 32 µg/mL (≈ 73.4 µM) | 7.63 µg/mL (≈ 17.5 µM) | 4 µg/mL (≈ 9.17 µM) | 8 µg/mL (≈ 18.3 µM) | 0% |  | 0% | Range [14]: 64 µg/mL; Range [15]: 16 µg/mL; Resistance [16]: 0%; Range [17]: 16 µg/mL; Range [18]: 32 µg/mL |
| Cn1cc(-c2ccc(Cl)cc2)c([C@H](c2ccc(Cl)cc2Cl)n2ccnc2)c1 | 0% | 2.54 µg/mL (≈ 6.09 µM) | 0.5 µg/mL (≈ 1.2 µM) | 2 µg/mL (≈ 4.8 µM) | 3 | 0% | 0% | 4.5 µg/mL (≈ 10.8 µM) | 2 µg/mL (≈ 4.8 µM) | 64 µg/mL (≈ 154 µM) | 6.1 µg/mL (≈ 14.6 µM) | 16 µg/mL (≈ 38.4 µM) | 32 µg/mL (≈ 76.8 µM) | 5.3 µg/mL (≈ 12.7 µM) | 2 µg/mL (≈ 4.8 µM) | 16 µg/mL (≈ 38.4 µM) | 0% | 32 µg/mL |  | Range [20]: 64 µg/mL; Range [21]: 16 µg/mL; Range [22]: 4 µg/mL |
| CCn1cc(-c2ccc(Cl)cc2)c([C@H](c2ccc(Cl)cc2Cl)n2ccnc2)c1 | 0% | 2.36 µg/mL (≈ 5.48 µM) | 1 µg/mL (≈ 2.32 µM) | 2 µg/mL (≈ 4.64 µM) | 2.9 | 0% |  | 5.33 µg/mL (≈ 12.4 µM) | 4 µg/mL (≈ 9.29 µM) | 8 µg/mL (≈ 18.6 µM) | 13.3 µg/mL (≈ 30.9 µM) | 16 µg/mL (≈ 37.1 µM) | 16 µg/mL (≈ 37.1 µM) | 3.2 µg/mL (≈ 7.43 µM) | 1 µg/mL (≈ 2.32 µM) | 2 µg/mL (≈ 4.64 µM) | 0% |  | 0% | Range [23]: 32 µg/mL; Range [24]: 8 µg/mL; Range [25]: 16 µg/mL; Range [26]: 16 µg/mL |
| c1ccc(-c2ccc([C@@H](c3ccccc3)n3ccnc3)cc2)cc1 [BIFONAZOLE] |  |  |  |  |  |  |  |  |  |  |  |  |  |  |  |  |  |  |  | MIC90 ratio [27]: 1 |
